# From publication PMC3313494 (Journal of the American Chemical Society, 2012)
# Ends that are not written are not given here.
# Columns and labels:
# sirtuins = test: Turnover of biotin-NAD as NAD alternate substrate; format: biochemical; conditions: 6-biotin-17-NAD; Supplemental Figure S12
# Sir2Tm = Sir2Tm (Thermotoga maritima, UniProt Q9WYW0); test: HPLC deacetylation assay, Sir2Tm; format: biochemical, bacterial; conditions: pH 8.0, 37°C
# Method in brief: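 Enzyme addition at 37°C started the reaction; Sir2Tm was refolded from inclusion bodies, ~90% pure. Aliquots at 0, 5, 10, 20 min were acid-quenched, urea-treated, ultrafiltered and resolved by C18 reverse-phase HPLC; integrated peak areas gave rate constants.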
# SIRT1 = target: T1, SIRT1 (Homo sapiens, UniProt Q96EB6); test: HPLC deacetylation assay, SIRT1; format: biochemical; conditions: 0.07 μM (1U) SIRT1, 500 μM NAD, peptide 0–500 μM, pH 8.0, 37°C, 0–20 min, at least duplicate
# T1 sequence (Q96EB6 1-747): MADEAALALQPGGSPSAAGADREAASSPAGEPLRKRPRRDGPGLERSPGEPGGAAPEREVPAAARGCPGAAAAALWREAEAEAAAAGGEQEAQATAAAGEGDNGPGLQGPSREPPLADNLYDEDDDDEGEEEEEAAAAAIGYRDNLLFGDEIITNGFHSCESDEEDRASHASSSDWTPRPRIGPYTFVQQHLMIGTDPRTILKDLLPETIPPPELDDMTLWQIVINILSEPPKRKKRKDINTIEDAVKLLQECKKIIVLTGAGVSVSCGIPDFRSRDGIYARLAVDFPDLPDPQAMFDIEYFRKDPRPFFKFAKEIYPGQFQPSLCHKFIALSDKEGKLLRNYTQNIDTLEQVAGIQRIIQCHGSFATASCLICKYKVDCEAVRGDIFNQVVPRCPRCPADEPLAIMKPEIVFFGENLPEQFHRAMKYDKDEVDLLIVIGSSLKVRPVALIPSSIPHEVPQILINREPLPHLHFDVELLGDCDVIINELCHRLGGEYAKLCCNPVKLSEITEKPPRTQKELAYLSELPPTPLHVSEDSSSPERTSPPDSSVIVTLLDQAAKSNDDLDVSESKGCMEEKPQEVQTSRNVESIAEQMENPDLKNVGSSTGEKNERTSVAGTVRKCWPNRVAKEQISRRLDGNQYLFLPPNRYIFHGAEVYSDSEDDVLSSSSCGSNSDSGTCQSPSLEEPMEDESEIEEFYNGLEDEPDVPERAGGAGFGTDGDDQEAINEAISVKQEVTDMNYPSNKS
# monoamine oxidases = conditions: used in the treatment of clinical depression; cited from earlier work
# Chain of Sir2Tm (Q9WYW0 whole entry): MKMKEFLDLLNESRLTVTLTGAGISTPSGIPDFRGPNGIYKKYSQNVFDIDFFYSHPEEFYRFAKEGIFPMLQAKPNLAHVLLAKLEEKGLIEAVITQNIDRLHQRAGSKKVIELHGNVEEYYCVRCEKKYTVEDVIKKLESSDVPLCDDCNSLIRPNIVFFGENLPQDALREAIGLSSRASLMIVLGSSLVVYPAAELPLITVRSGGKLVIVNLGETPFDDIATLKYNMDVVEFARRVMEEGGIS
compound,measurement,setting,value
6-biotin-17-NAD,use as NAD alternate substrate by sirtuins,sirtuins,can be turned over by sirtuins as an NAD alternate substrate
"K382KAc: corresponding natural acetylated substrate, p53 (372–389) peptide containing acetyl-lysine at 382 (KKGQSTSRHKK(Ac)LMFKTEG; UniProt P04637 372-389, looked up, fragment)",deacetylation rate (apparent kcat),"Sir2Tm; 0.3–0.15 μM Sir2Tm, 500 μM NAD, peptide 0–500 μM, 0–20 min, HPLC, at least duplicate",0.18 ± 0.025 s⁻¹
same,Km,"Sir2Tm; steady-state kinetics, Sir2Tm, 0.5 mM NAD, p53 (372–389) peptides",71.8 ± 24.5 µM
same,deacetylation rate (apparent kcat),SIRT1,0.205 ± 0.012 s⁻¹
NNCCc1ccccc1 [phenethylhydrazine],monoamine oxidase inhibition,monoamine oxidases,well-established inhibitor of monoamine oxidases
